Measured values taken from ChEMBL document CHEMBL4387722.

Key:
[1] = target: T1, Phosphotyrosine protein phosphatase (Mycobacterium tuberculosis, UniProt A0A045ISB3); assay: Inhibition of Mycobacterium tuberculosis His-tagged PtpB expressed in Escherichia coli Rosetta 2 (DE3) using pNPP as substrate after 30 mins by spectrophotometric method
T1 sequence (A0A045ISB3 whole entry): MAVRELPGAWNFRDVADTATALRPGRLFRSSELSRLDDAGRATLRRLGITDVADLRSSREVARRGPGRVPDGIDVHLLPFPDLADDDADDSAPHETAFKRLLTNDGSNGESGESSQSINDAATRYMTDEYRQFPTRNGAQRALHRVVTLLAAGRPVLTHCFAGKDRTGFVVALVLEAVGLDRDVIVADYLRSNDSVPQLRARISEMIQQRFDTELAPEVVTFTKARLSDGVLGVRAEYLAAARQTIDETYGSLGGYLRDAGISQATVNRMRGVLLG

[2] = target: T2, Tyrosine-protein phosphatase non-receptor type 1 (Homo sapiens, UniProt P18031); assay: Inhibition of human PTPN1 expressed in Escherichia coli Rosetta 2 (DE3) using pNPP as substrate after 45 mins by spectrophotometric method
T2 sequence (P18031 whole entry): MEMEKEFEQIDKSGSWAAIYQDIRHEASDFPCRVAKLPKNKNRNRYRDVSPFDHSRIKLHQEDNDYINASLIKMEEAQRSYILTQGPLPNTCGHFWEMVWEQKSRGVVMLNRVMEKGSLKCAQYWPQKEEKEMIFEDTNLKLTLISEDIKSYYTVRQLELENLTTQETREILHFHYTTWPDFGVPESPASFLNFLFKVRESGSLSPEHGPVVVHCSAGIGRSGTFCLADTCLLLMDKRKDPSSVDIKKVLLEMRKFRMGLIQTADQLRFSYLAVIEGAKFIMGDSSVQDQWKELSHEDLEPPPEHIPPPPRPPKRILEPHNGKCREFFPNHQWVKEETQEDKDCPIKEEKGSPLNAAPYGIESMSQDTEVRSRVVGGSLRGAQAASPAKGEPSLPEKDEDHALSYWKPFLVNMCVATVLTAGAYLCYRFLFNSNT

[3] = target: T3, Tyrosine-protein phosphatase non-receptor type 2 (Homo sapiens, UniProt P17706); assay: Inhibition of human PTPN2 expressed in Escherichia coli Rosetta 2 (DE3) using pNPP as substrate after 45 mins by spectrophotometric method
T3 sequence (P17706 whole entry): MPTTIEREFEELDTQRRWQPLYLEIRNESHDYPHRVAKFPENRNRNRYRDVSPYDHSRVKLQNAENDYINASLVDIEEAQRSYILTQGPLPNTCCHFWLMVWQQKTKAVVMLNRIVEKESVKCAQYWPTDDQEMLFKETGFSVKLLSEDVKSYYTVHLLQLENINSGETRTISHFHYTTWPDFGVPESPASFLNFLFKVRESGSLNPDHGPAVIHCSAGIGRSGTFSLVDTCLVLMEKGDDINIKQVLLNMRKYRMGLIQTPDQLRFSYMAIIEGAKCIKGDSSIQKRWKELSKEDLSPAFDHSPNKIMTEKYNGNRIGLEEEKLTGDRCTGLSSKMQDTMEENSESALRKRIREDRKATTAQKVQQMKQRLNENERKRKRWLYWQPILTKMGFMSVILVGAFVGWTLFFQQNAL

[4] = target: T4, Tyrosine-protein phosphatase non-receptor type 5 (Homo sapiens, UniProt P54829); assay: Inhibition of human PTPN5 expressed in Escherichia coli Rosetta 2 (DE3) using pNPP as substrate after 45 mins by spectrophotometric method
T4 sequence (P54829 whole entry): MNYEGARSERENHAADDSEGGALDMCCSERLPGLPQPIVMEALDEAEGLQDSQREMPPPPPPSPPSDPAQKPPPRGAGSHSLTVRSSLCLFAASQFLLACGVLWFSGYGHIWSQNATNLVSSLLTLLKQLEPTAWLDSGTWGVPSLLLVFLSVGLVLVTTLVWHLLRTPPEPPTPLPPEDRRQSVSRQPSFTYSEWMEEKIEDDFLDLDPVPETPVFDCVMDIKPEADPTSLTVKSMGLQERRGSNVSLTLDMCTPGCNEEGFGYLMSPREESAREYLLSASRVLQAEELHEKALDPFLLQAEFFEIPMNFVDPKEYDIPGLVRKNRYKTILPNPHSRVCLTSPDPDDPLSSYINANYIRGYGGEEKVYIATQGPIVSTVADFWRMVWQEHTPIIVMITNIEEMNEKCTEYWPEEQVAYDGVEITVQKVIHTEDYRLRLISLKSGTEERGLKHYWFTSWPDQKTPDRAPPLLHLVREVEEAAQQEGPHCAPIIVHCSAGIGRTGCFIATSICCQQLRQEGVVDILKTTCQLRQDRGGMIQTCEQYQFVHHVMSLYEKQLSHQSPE

[5] = tested on: Mycobacterium tuberculosis; assay: Antitubercular activity against Mycobacterium tuberculosis H37Rv after 5 days at 200 uM relative to control; type: functional; details: 120 h
Method in brief: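 M. tuberculosis grown in liquid culture with compound at a fixed 200 μM for 5 days. Growth inhibition expressed as percent of control.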

[6] = tested on: Mycobacterium tuberculosis; assay: Antitubercular activity against Mycobacterium tuberculosis H37Rv after 5 days; type: functional, organism-based; details: 120 h
[7] = target: E. coli GroEL/ES (Escherichia coli, UniProt P0A6F5); assay: Inhibition of Escherichia coli GroEL expressed in Escherichia coliDH5alpha/Escherichia coli GroES expressed in Escherichia coli BL21 (DE3) assessed as reduction in GroEL/GroES-mediated denatured pig heart mitochondrial MDH refolding by measuring MDH enzyme activity using sodium mesoxalate as substrate after 20 to 40 mins by spectrometric analysis
[8] = target: HSP60/HSP10 (Homo sapiens, UniProt P10809); assay: Inhibition of human HSP60 expressed in Escherichia coli Rosetta 2(DE3)/human HSP10 expressed in Escherichia coli Rosetta 2(DE3) pLysS cells assessed as reduction in HSP60/HSP10-mediated denatured pig heart mitochondrial MDH refolding by measuring MDH enzyme activity using sodium mesoxalate as substrate after 40 to 60 mins by spectrometric analysis
[9] = Selectivity index, ratio of IC50 for human PTPN1 to IC50 for Mycobacterium tuberculosis PtpB
[10] = Selectivity ratio of IC50 for inhibition of human HSP60 expressed in Escherichia coli Rosetta 2(DE3)/human HSP10 expressed in Rosetta 2(DE3) pLysS cells to IC50 for inhibition of Escherichia coli GroEL expressed in Escherichia coli DH5alpha/Escherichia coli GroES expressed in Escherichia coli BL21 (DE3)
Method in brief: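 Ratio of IC50s from two analogous chaperonin-mediated refolding assays: human HSP60/10 and E. coli GroEL/ES each refold denatured malate dehydrogenase (dMDH). Refolding is followed through the recovered MDH enzymatic activity in a coupled read-out. IC50s come from dose-response testing. GroEL subunits are at 700 nM in the GroEL/ES assay.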

E. coli GroEL/ES, sequence (P0A6F5 whole entry, looked up): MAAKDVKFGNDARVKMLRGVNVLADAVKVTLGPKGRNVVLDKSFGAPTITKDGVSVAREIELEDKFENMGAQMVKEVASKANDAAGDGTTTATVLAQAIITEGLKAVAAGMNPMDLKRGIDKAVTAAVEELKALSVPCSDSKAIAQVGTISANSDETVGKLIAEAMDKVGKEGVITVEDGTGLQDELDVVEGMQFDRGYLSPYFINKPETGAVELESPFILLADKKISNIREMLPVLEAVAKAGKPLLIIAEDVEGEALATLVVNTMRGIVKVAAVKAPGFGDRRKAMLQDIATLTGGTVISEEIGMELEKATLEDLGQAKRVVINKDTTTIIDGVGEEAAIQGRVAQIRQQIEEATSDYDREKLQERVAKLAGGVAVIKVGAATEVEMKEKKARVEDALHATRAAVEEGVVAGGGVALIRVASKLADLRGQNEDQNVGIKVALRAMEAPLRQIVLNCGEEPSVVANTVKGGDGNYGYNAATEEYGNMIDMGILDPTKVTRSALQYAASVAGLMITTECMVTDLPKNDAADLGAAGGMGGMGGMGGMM
HSP60/HSP10, sequence (P10809 whole entry): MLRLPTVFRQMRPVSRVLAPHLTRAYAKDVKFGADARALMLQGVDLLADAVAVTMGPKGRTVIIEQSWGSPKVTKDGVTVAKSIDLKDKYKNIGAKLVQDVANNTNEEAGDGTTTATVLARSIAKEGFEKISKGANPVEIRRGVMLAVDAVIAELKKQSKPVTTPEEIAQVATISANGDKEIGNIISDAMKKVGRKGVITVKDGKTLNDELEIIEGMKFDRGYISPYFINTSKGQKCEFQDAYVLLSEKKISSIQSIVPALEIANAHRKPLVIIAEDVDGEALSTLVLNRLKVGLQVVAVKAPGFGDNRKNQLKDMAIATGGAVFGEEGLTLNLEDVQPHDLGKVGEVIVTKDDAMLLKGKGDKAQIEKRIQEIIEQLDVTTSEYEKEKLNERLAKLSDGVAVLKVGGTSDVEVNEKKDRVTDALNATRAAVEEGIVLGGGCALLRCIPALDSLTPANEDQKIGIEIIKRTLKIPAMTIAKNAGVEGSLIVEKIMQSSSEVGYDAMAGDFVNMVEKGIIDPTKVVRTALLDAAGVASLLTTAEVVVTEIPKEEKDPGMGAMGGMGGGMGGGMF
HSP60/HSP10, sequence (P61604 whole entry, further chain): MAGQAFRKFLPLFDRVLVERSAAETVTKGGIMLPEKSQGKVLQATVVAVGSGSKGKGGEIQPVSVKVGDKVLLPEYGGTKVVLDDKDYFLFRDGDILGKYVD

Row | Compound | IC50 [1] [µM] | IC50 [2] [µM] | IC50 [3] [µM] | IC50 [4] [µM] | inhibition at 200 µM [5] [%] | EC50 [6] [µM] | IC50 [7] [µM] | IC50 [8] [µM] | Ratio IC50 [9] | Ratio IC50 [10]
1 | O=S(=O)(Nc1ccc2oc(-c3ccc(NS(=O)(=O)c4ccc(Cl)s4)cc3)nc2c1)c1ccccc1 | 8.8 | 14 | 28 | 24 | 72 | 40 | 5.6 | 9 | 1.6 | 1.6
2 | O=S(=O)(Nc1ccc(-c2nc3cc(NS(=O)(=O)c4ccccc4O)ccc3o2)cc1)c1ccccc1O | 2.3 | 23 | 39 | 25 | 79 | 63 | 7.7 | 18 | 10 | 2.3
